Test results: paper PMC7302971 (Bioorganic chemistry, 2020)

Tests used:
[1] = DNS assay on normal human fibroblast; format: cell-based; settings: HS27 normal fibroblasts
Procedure, shortened: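 HS27 fibroblasts were tested by DNS imaging after exposure to test compound. Hoechst 33342, which stains all nuclei, and PI, which enters only membrane-compromised cells, were added before imaging.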

[2] = MTT cell viability assay, normal WBCs; format: cell-based; settings: human
Procedure, shortened: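 Human WBCs were isolated from diluted blood on HiSep density medium (400 × g, 30 min, room temperature). Mononuclear cells were PBS-washed, RBC-lysed for 5 min, washed again and kept in RPMI 1640 at 37 °C in 5% CO2. Cells were seeded at about 5×10³ per well and exposed to test compound at 2.5–100 μM for 48 h.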

GLUT1 = molecular target: T1, GLUT1 (Homo sapiens, UniProt P11166); test: GLUT transport inhibition assay in hxt0 yeast cells; format: cell-based
T1 sequence (P11166 1-492): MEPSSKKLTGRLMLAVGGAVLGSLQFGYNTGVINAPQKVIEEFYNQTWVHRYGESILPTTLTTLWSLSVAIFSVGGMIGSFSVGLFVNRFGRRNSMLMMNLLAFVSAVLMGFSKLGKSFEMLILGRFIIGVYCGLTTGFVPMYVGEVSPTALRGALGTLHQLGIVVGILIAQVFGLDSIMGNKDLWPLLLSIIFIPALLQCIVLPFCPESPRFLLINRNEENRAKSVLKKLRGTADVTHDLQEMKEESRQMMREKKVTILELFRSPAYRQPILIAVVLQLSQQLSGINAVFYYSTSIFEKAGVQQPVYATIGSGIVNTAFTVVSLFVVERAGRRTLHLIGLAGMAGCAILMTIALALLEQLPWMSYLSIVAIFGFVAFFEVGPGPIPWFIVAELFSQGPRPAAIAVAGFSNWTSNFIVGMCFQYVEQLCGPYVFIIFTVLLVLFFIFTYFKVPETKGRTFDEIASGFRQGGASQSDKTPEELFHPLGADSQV
Procedure, shortened: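 hxt0 yeast (VW4000fgy1) expressing human GLUT1 was grown at 30 °C in SC-uracil, first on 2% maltose, then on 2% glucose. Cells were PBS-washed (pH 7.4) to OD600 ~10. Test compound was varied from 0.1 to 100 μM. Uptake of 5 mM 14C-glucose ran 10 min and was stopped with ice-cold quench buffer (pH 5.5). Cells were filtered and counted by scintillation.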

GLUT5 = test: GLUT transport inhibition assay in hxt0 yeast cells; format: cell-based, human; settings: 50 μM compound, 10 mM C14-fructose
Procedure, shortened: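 Human GLUT4 was expressed in VW4000fgy1erg4 yeast (1% maltose, then 0.2% glucose, SC-uracil). GLUT5 was expressed in VW4000 (YEP with 2% maltose and G418, then 2% fructose). PBS-washed cells were exposed to 50 μM test compound. Uptake of 14C-glucose (5 mM, GLUT4) or 14C-fructose (10 mM, GLUT5) ran 10 min, followed by quench, filtration and scintillation counting. Activity was relative to 1% DMSO and to saturating phloretin (GLUT4) or MSNBA (GLUT5). Triplicates.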

IC50 (GLUT1): 28.2 µM
Structure (SMILES): O=C(CN1C(=O)SC(=Cc2ccccn2)C1=O)Nc1nc2ccccc2s1 [Compound P19, N-(benzo[d]thiazol-2-yl)-2-(2,4-dioxo-5-(pyridin-2-ylmethylene)thiazolidin-3-yl)acetamide]
CC50 [1]: 105 µM | CC50 at 48 h [2]: 104 µM | relative transport activity of GLUT5 (GLUT5): ineffective
